In ChEMBL document CHEMBL1123265, “Synthesis and antihypertensive activity of 4-(cyclic amido)-2H-1-benzopyrans” (1986):

What was measured:
Assay type in all cases: functional
Rattus norvegicus [1] = assay: Maximum fall in blood pressure was evaluated at an oral dose of 10.0 mg/kg in (SHR) spontaneous hypertensive rats
Outline: (§1)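 Conscious spontaneously hypertensive rats (Okamoto-derived, 14–24 weeks old; systolic pressure >180 mmHg counted as hypertensive), six or more per dose level. Given orally by dosing needle into the esophagus as solution or suspension in 1% w/v methylcellulose. Systolic pressure read by tail cuff, each reading the mean of at least six recordings, taken before dosing and at intervals up to 6 h; maximum fall recorded.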

Rattus norvegicus [2] = assay: Maximum fall in blood pressure was evaluated at an oral dose of 0.3 mg/kg in (SHR) spontaneous hypertensive rats; outline: as §1
Rattus norvegicus [3] = assay: Maximum fall in blood pressure was evaluated at an oral dose of 1.0 mg/kg in (SHR) spontaneous hypertensive rats; outline: as §1
Rattus norvegicus [4] = assay: Maximum fall in blood pressure was evaluated at an oral dose of 10 mg/kg in (SHR) spontaneous hypertensive rats; outline: as §1
Rattus norvegicus [5] = assay: Maximum fall in blood pressure was evaluated at an oral dose of 3.0 mg/kg in (SHR) spontaneous hypertensive rats; outline: as §1
Rattus norvegicus [6] = assay: Maximum fall in blood pressure was evaluated at an oral dose of 0.1 mg/kg in (SHR) spontaneous hypertensive rats; outline: as §1
Rattus norvegicus [7] = assay: Maximum fall in blood pressure was evaluated at an oral dose of 0.03 mg/kg in (SHR) spontaneous hypertensive rats; outline: as §1

| Compound | Max fall in blood pressure (Rattus norvegicus [2]) | Max fall in blood pressure (Rattus norvegicus [3]) | further results |
| --- | --- | --- | --- |
| CC(=O)c1ccc2c(c1)C(N1CCN(C(=O)c3ccc(F)cc3)CC1=O)[C@H](O)C(C)(C)O2 (stereo partly specified) |  |  | Max fall in blood pressure (Rattus norvegicus [1]): 16% |
| COC(=O)c1ccc2c(c1)C(N1CCCC1=O)[C@H](O)C(C)(C)O2 (stereo partly specified) | 11% | 20% | Max fall in blood pressure (Rattus norvegicus [4]): 44% |
| CC1(C)Oc2c(cccc2[N+](=O)[O-])C(N2CCCC2=O)[C@@H]1O (stereo partly specified) |  | 7% |  |
| CC1(C)Oc2ccc(C#N)cc2C(N2CCN(C(=O)c3ccccc3)CC2=O)[C@@H]1O (stereo partly specified) |  |  | Max fall in blood pressure (Rattus norvegicus [1]): 14% |
| CC1(C)C=C(N2CCCCC2=O)c2cc(C#N)ccc2O1 | 25% | 55% |  |
| CC1(C)C=C(N2CCCC2=O)c2cc(C#N)ccc2O1 | 47% |  |  |
| CC1(C)Oc2ccc([N+](=O)[O-])cc2C(N2CCCC2=O)[C@@H]1O (stereo partly specified) | 27% | 63% |  |
| CC1(C)Oc2ccc(C#N)cc2C(N2CCOCC2=O)[C@@H]1O (stereo partly specified) | 26% | 27% |  |
| CC(=O)N1CCN(C2c3cc(C#N)ccc3OC(C)(C)[C@H]2O)C(=O)C1 (stereo partly specified) |  | 17% | Max fall in blood pressure (Rattus norvegicus [5]): 23% |
| CCCCN1CCN(C2c3cc(C#N)ccc3OC(C)(C)[C@H]2O)C(=O)C1 (stereo partly specified) | 48% | 61% | Max fall in blood pressure (Rattus norvegicus [6]): 18% |
| CC1(C)Oc2ccc(C#N)cc2C(N2CCSC2=O)[C@@H]1O (stereo partly specified) | 27% | 30% |  |
| CN1CCCN(C2=CC(C)(C)Oc3ccc(C#N)cc32)C1=O |  | 29% |  |
| CC1(C)Oc2ccc(C#N)cc2C(N2CCN(C(=O)c3ccco3)CC2=O)[C@@H]1O (stereo partly specified) |  | 15% | Max fall in blood pressure (Rattus norvegicus [5]): 43% |
| CC1(C)Oc2ccc(C#N)cc2C(N2CCSCC2=O)[C@@H]1O (stereo partly specified) |  | 9% | Max fall in blood pressure (Rattus norvegicus [4]): 12% |
| CC1(C)Oc2ccc(C#N)cc2C(N2OCCC2=O)[C@@H]1O (stereo partly specified) |  |  | Max fall in blood pressure (Rattus norvegicus [1]): 19% |
| CC1(C)Oc2ccccc2C(N2CCCC2=O)[C@@H]1O (stereo partly specified) |  |  | Max fall in blood pressure (Rattus norvegicus [4]): 9% |
| CC1(C)Oc2ccc(C#N)cc2C(N2CCCC2=O)[C@@H]1O (stereo partly specified) | 39% | 47% | Max fall in blood pressure (Rattus norvegicus [6]): 13% |
| CC1(C)C=C(N2CCSC2=O)c2cc(C#N)ccc2O1 | 9% | 27% |  |
| CC1(C)Oc2ccc(C#N)cc2C(N2CCN(Cc3ccccc3)CC2=O)[C@@H]1O (stereo partly specified) | 26% | 35% | Max fall in blood pressure (Rattus norvegicus [6]): 10% |
| CC1(C)Oc2ccc(Cl)cc2C(N2CCCC2=O)[C@@H]1O (stereo partly specified) |  | 8% | Max fall in blood pressure (Rattus norvegicus [4]): 37% |
| COC(=O)c1ccc2c(c1)C(N1CCCCC1=O)[C@H](O)C(C)(C)O2 (stereo partly specified) | 13% | 42% |  |
| CC1(C)C=C(N2CCCC2=O)c2cc(Cl)ccc2O1 |  |  | Max fall in blood pressure (Rattus norvegicus [1]): 36% |
| CC1(C)Oc2ccc(C#N)cc2C(N2CCNCC2=O)[C@@H]1O (stereo partly specified) | 53% |  | Max fall in blood pressure (Rattus norvegicus [6]): 28% |
| CC1(C)Oc2ccc(C#N)cc2C(N2CCOC2=O)[C@@H]1O (stereo partly specified) | 20% | 29% |  |
| CC1(C)Oc2ccc(C=O)cc2C(N2CCCC2=O)[C@@H]1O (stereo partly specified) |  |  | Max fall in blood pressure (Rattus norvegicus [1]): 25% |

| Compound | Max fall in blood pressure (Rattus norvegicus [2]) | Max fall in blood pressure (Rattus norvegicus [3]) | further results |
| --- | --- | --- | --- |
| CC(=O)O[C@H]1C(N2CCCC2=O)c2cc(C#N)ccc2OC1(C)C (stereo partly specified) |  | 30% | Max fall in blood pressure (Rattus norvegicus [5]): 39% |
| CC(=O)c1ccc2c(c1)C(N1CCCC1=O)=CC(C)(C)O2 |  | 48% |  |
| CC(=O)Nc1cc2c(cc1[N+](=O)[O-])OC(C)(C)[C@@H](O)C2N1CCCC1=O (stereo partly specified) |  | 3% | Max fall in blood pressure (Rattus norvegicus [5]): 14% |
| CC(=O)Nc1cc2c(cc1[N+](=O)[O-])C(N1CCCC1=O)[C@H](O)C(C)(C)O2 (stereo partly specified) | 62% |  | Max fall in blood pressure (Rattus norvegicus [6]): 37% |
| CC1(C)Oc2cc([N+](=O)[O-])ccc2C(N2CCCC2=O)[C@@H]1O (stereo partly specified) | 12% | 56% | Max fall in blood pressure (Rattus norvegicus [4]): 68% |
| CC1(C)Oc2cc([N+](=O)[O-])c(N)cc2C(N2CCCC2=O)[C@@H]1O (stereo partly specified) |  | 25% |  |
| CC(=O)c1ccc2c(c1)C(N1CCCCC1=O)[C@H](O)C(C)(C)O2 (stereo partly specified) | 29% | 66% |  |
| CC1(C)Oc2ccc(C#N)cc2C(N2CCCC2)[C@@H]1O (stereo partly specified) | 21% | 29% | Max fall in blood pressure (Rattus norvegicus [6]): 8% |
| CC1(C)Oc2ccc(C#N)cc2C(N2CCCC2=O)C1O (single isomer, unassigned) [CROMAKALIM] | 47% |  | Max fall in blood pressure (Rattus norvegicus [6]): 31% |
| CC1(C)Oc2ccc(C#N)cc2C(N2CCCC2=O)[C@@H]1OC=O (stereo partly specified) | 31% | 36% |  |
| CC1(C)Oc2ccc(C#N)cc2C(N2CCCCCCC2=O)[C@@H]1O (stereo partly specified) |  |  | Max fall in blood pressure (Rattus norvegicus [1]): 11% |
| CC1(C)Oc2ccc(C#N)cc2C(N2CCCCCC2=O)[C@@H]1O (stereo partly specified) |  | 10% |  |
| CN1CCCN(C2c3cc(C#N)ccc3OC(C)(C)[C@H]2O)C1=O (stereo partly specified) |  | 23% |  |
| COC(=O)C1=C(C)NC(C)=C(C(=O)OC)C1c1ccccc1[N+](=O)[O-] [NIFEDIPINE] |  | 13% | Max fall in blood pressure (Rattus norvegicus [1]): 36%; Max fall in blood pressure (Rattus norvegicus [5]): 27% |
| CC1(C)Oc2ccc(C#N)cc2C(N2CCCC2=S)[C@@H]1O (stereo partly specified) | 39% |  | Max fall in blood pressure (Rattus norvegicus [6]): 16% |
| O=C1CCCN1C1c2cc([N+](=O)[O-])ccc2OC[C@H]1O (stereo partly specified) |  |  | Max fall in blood pressure (Rattus norvegicus [1]): 5% |
| CN1CCN(C2c3cc(C#N)ccc3OC(C)(C)[C@H]2O)C(=O)C1 (stereo partly specified) | 37% |  | Max fall in blood pressure (Rattus norvegicus [6]): 20% |
| CC1(C)C=C(N2CCCC2=O)c2cc([N+](=O)[O-])ccc2O1 |  | 68% |  |
| CC1(C)Oc2ccc(C#N)cc2C(N2CC[N+](C)(C)CC2=O)[C@@H]1O.[I-] (stereo partly specified) |  | 9% |  |
| CC1(C)Oc2ccc(C#N)cc2C(N2CCCCC2=O)[C@@H]1O (stereo partly specified) | 49% | 59% | Max fall in blood pressure (Rattus norvegicus [7]): 27%; Max fall in blood pressure (Rattus norvegicus [6]): 46% |
| CC1Oc2ccc([N+](=O)[O-])cc2C(N2CCCC2=O)[C@@H]1O (stereo partly specified) |  |  | Max fall in blood pressure (Rattus norvegicus [1]): 34% |
| CC1(C)CC(N2CCCC2=O)c2cc(C#N)ccc2O1 (stereo unspecified) |  | 15% | Max fall in blood pressure (Rattus norvegicus [5]): 45% |
| CC(=O)c1ccc2c(c1)C(N1CCCC1=O)[C@H](O)C(C)(C)O2 (stereo partly specified) | 33% | 56% |  |
| CC1(C)C=C(N2CCCCCC2=O)c2cc(C#N)ccc2O1 |  | 15% | Max fall in blood pressure (Rattus norvegicus [4]): 36% |
| CC1(C)Oc2ccc(C#N)cc2[C@@H](N2CCCC2=O)[C@@H]1O (single isomer, unassigned) [LEVCROMAKALIM] |  | 23% | Max fall in blood pressure (Rattus norvegicus [1]): 46% |
